From PMC6045484 (ACS Omega, 2018)
In brackets after ≈: the same amount, converted by molar mass.

Columns and labels:
[1] = test system: CQ-sensitive (CQS) and CQ-resistant (CQR) strains; details: strain not stated ref 11; cited from earlier work
P. falciparum (D6) = test: in vitro antimalarial activity, plasmodial LDH; assay type: cell-based, Plasmodium falciparum; details: Plasmodium falciparum, D6, 72 h, read-out: P. falciparum (D6) IC50
P. falciparum (W2) = test: in vitro antimalarial activity, plasmodial LDH; assay type: cell-based, Plasmodium falciparum; details: Plasmodium falciparum, W2, 72 h, read-out: P. falciparum (W2) IC50, CQ-resistant W2 strain, 72 h
Summary of the method: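 P. falciparum-infected erythrocytes (2% parasitemia, 2% hematocrit) in RPMI 1640 with 10% human serum and 60 μg/mL amikacin. Exposed to test compound dilutions for 72 h at 37 °C under 90% N2/5% O2/5% CO2. LDH measured with Malstat reagent (30 min, room temperature), then NBT/PES for 1 h in the dark, stopped with 5% acetic acid, read at 650 nm. IC50 from dose-response curves.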

[2] = test system: P. berghei (sensitive strain); test: blood-schizontocidal activity against P. berghei infection in mice; assay type: in vivo, Plasmodium berghei; details: Swiss mice
Summary of the method: (§1)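 Swiss mice of either sex (about 15–20 g, same age), six per group, inoculated intraperitoneally on day 0 with 1 × 10^7 infected erythrocytes from a donor mouse. Oral test compound at 100, 50, 25 or 10 mg/kg, CQ diphosphate (10 mg/kg/day × 4) or vehicle started 4 h later, on D0 to D+3. Giemsa tail-blood smears on D+4 and D+7. Curative: parasites eliminated, no relapse, all mice surviving to D+60.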

[3] = test system: multidrug-resistant P. yoelii nigeriensis; test: blood-schizontocidal activity against P. yoelii nigeriensis infection in mice; assay type: in vivo, Plasmodium yoelii nigeriensis; details: Swiss mice
Summary of the method: as §1

[4] = test system: SK-MEL, KB, BT-549, SK-OV-3, VERO and LLC-PK1 cells; test: cytotoxicity, neutral red uptake assay; assay type: cell-based, mammalian; details: highest test concentration 4760 ng/mL
Summary of the method: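 Cells seeded at 25 000/well and allowed 24 h to reach confluence. Test compound was then added and incubated 48 h. Viable cells were counted by a modified neutral red uptake method. The panel was four human cancer lines and two noncancerous mammalian kidney lines. Doxorubicin served as positive control and DMSO as negative control.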

[5] = test system: L. donovani promastigotes; test: in vitro antileishmanial activity, alamarBlue assay; assay type: cell-based, Leishmania donovani; details: Leishmania donovani, 48 h
C. albicans ATCC90028 = test: in vitro antifungal activity; assay type: cell-based, Candida albicans
Summary of the method: (§2)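 Modified NCCLS broth method in Sabouraud dextrose. Inoculum set by OD630 to 1.5 × 10^3 CFU/mL. Test compound serially diluted in 20% DMSO/saline, duplicate wells, up to 20 μg/mL. Incubated 70–74 h at 35 °C; 530 nm read before and after. IC50 is 50% growth inhibition; MIC is no detectable growth. MFC from clear wells subcultured on agar. Amphotericin B control.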

C. glabrata ATCC90030 = test: in vitro antifungal activity; assay type: cell-based, Candida glabrata
Summary of the method: as §2

C. krusei ATCC6258 = test: in vitro antifungal activity; assay type: cell-based, Candida krusei
Summary of the method: as §2

C. neoformans ATCC90113 = test: in vitro antifungal activity; assay type: cell-based, Cryptococcus neoformans; details: Cryptococcus neoformans
Summary of the method: as §2

A. fumigatus ATCC 90906 = test: in vitro antifungal activity; assay type: cell-based, Aspergillus fumigatus; details: Aspergillus fumigatus
Summary of the method: as §2

SA (ATCC29213) = test: in vitro antibacterial activity; assay type: cell-based; details: Staphylococcus aureus
Summary of the method: (§3)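 Test compound serially diluted in 20% DMSO/saline and plated in duplicate, up to 20 μg/mL. Inoculum in cation-adjusted Mueller–Hinton broth, pH 7.3, set by OD630 to 5 × 10^5 CFU/mL. Incubated 16–20 h at 35 °C; 530 nm read before and after. IC50 is 50% growth inhibition; MIC is no detectable growth. MBC from clear wells subcultured on agar. Ciprofloxacin control.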

MRSA (ATCC33591) = test: in vitro antibacterial activity; assay type: cell-based, methicillin-resistant Staphylococcus aureus; details: Staphylococcus aureus, ATCC33591|MRSA, read-out: MIC, MRSA
Summary of the method: as §3

[6] = test system: M. intracellulare (ATCC23068); test: in vitro antibacterial activity, modified alamarBlue procedure; assay type: cell-based, Mycobacterium intracellulare; details: Mycobacterium intracellulare
Summary of the method: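 Modified alamarBlue microplate method. Test compound serially diluted in 20% DMSO/saline, duplicate wells, up to 20 μg/mL. Inoculum 2.0 × 10^6 CFU/mL in Middlebrook 7H9 with OADC, pH 7.3, containing 5% alamarBlue. Incubated 70–74 h at 37 °C, 10% CO2; fluorescence 544ex/590em read before and after. MIC: no blue-to-pink change. MBC by subculturing blue wells on agar. Ciprofloxacin control.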

## COc1cc(NC(C)CCCN)c2nc(C(C)(C)C)ccc2c1 (centres unmarked) [2-tert-butylprimaquine]
[1]
  in vitro antimalarial activity IC50: 0.039 mg/L

## CCN(CC)CCCC(C)Nc1ccnc2cc(Cl)ccc12 (centres unmarked) [CQ, chloroquine, reference compound]
P. falciparum (D6)
  IC50: 0.015 mg/L (≈ 0.0469 µM)
P. falciparum (W2)
  IC50: 0.14 mg/L (≈ 0.438 µM)
[2]; 10 mg/kg/day × 4, oral
  P. berghei blood-schizontocidal activity (mice cured/treated): active (2/6)
[2]; 25 mg/kg/day × 4, oral
  P. berghei blood-schizontocidal activity (mice cured/treated): curative (6/6)
[2]; 50 mg/kg/day × 4, oral
  P. berghei blood-schizontocidal activity (mice cured/treated): curative (6/6)
[2]; 100 mg/kg/day × 4, oral
  P. berghei blood-schizontocidal activity (mice cured/treated): curative (6/6)
[3]; 25 mg/kg/day × 4, oral
  P. yoelii nigeriensis blood-schizontocidal activity (mice cured/treated): inactive (0/6)
[3]; 50 mg/kg/day × 4, oral
  P. yoelii nigeriensis blood-schizontocidal activity (mice cured/treated): inactive (0/6)
[3]; 100 mg/kg/day × 4, oral
  P. yoelii nigeriensis blood-schizontocidal activity (mice cured/treated): inactive (0/6)
[1]
  in vitro antimalarial activity IC50: 0.113 mg/L

## CCCCCCCOc1c(OC)cc(NC(C)CCCN)c2nc(C(C)(C)C)ccc12 (centres unmarked) [compound 48, N^4-(2-tert-Butyl-5-(heptyloxy)-6-methoxyquinolin-8-yl)pentane-1,4-diamine]
P. falciparum (D6)
  IC50: 0.05 mg/L (≈ 0.116 µM)
P. falciparum (W2)
  IC50: 0.037 mg/L (≈ 0.0861 µM)
[4]
  cytotoxicity CTX: NC (NC, not cytotoxic up to 4760 ng/mL (4.76 μg/mL))
[2]; 10 mg/kg/day × 4, oral
  P. berghei blood-schizontocidal activity (mice cured/treated): active (4/6)
[2]; 25 mg/kg/day × 4, oral
  P. berghei blood-schizontocidal activity (mice cured/treated): curative (6/6)
[2]; 50 mg/kg/day × 4, oral
  P. berghei blood-schizontocidal activity (mice cured/treated): curative (6/6)
[2]; 100 mg/kg/day × 4, oral
  P. berghei blood-schizontocidal activity (mice cured/treated): curative (6/6)
[3]; 25 mg/kg/day × 4, oral
  P. yoelii nigeriensis blood-schizontocidal activity (mice cured/treated): inactive (0/6)
[3]; 50 mg/kg/day × 4, oral
  P. yoelii nigeriensis blood-schizontocidal activity (mice cured/treated): active (3/6)
[3]; 100 mg/kg/day × 4, oral
  P. yoelii nigeriensis blood-schizontocidal activity (mice cured/treated): active (4/6)
[5]; read-out: L. donovani IC50, promastigotes, 48 h
  IC50: 5 mg/L (≈ 11.6 µM)
[5]; read-out: L. donovani IC90, promastigotes, 48 h
  IC90: > 40 mg/L
C. albicans ATCC90028
  C. albicans MFC: 10.00 mg/L
  C. albicans MIC: 10.00 mg/L
C. albicans ATCC90028; Candida albicans, ATCC90028, read-out: C. albicans IC50
  IC50: 4.93 mg/L (≈ 11.5 µM)
C. albicans ATCC90028; Candida albicans, ATCC90028, read-out: C. albicans MIC
  MIC: 10 mg/L (≈ 23.3 µM)
C. glabrata ATCC90030
  C. glabrata MFC: 5.00 mg/L
  C. glabrata MIC: 5.00 mg/L
C. krusei ATCC6258
  C. krusei MFC: 5.00 mg/L
  C. krusei MIC: 5.00 mg/L
C. neoformans ATCC90113; ATCC90113, read-out: C. neoformans IC50
  IC50: 2.07 mg/L (≈ 4.82 µM)
C. neoformans ATCC90113; ATCC90113, read-out: C. neoformans MFC
  MFC: 2.5 mg/L (≈ 5.82 µM)
C. neoformans ATCC90113; ATCC90113, read-out: C. neoformans MIC
  MIC: 2.5 mg/L (≈ 5.82 µM)
A. fumigatus ATCC 90906; ATCC90906, read-out: A. fumigatus IC50
  IC50: 6 mg/L (≈ 14 µM)
A. fumigatus ATCC 90906; ATCC90906, read-out: A. fumigatus MFC
  MFC: > 20 mg/L
A. fumigatus ATCC 90906; ATCC90906, read-out: A. fumigatus MIC
  MIC: > 20 mg/L
SA (ATCC29213); ATCC29213, read-out: IC50 (concentration that affords 50% growth inhibition), SA
  IC50: 2.77 mg/L (≈ 6.45 µM)
SA (ATCC29213); ATCC29213, read-out: MBC (minimum bactericidal concentration), SA
  MBC: 20 mg/L (≈ 46.5 µM)
SA (ATCC29213); ATCC29213, read-out: MIC, SA
  MIC: 5 mg/L (≈ 11.6 µM)
MRSA (ATCC33591)
  MIC: 5 mg/L (≈ 11.6 µM)
[6]; ATCC23068, read-out: IC50 (concentration that affords 50% growth inhibition), M. intracellulare
  IC50: 3.72 mg/L (≈ 8.66 µM)
[6]; ATCC23068, read-out: MBC (minimum bactericidal concentration), M. intracellulare
  MBC: 5 mg/L (≈ 11.6 µM)
[6]; ATCC23068, read-out: MIC, M. intracellulare
  MIC: 5 mg/L (≈ 11.6 µM)
